Assay results as given in ChEMBL document CHEMBL1130120, “N-arylpiperazinyl-N'-propylamino derivatives of heteroaryl amides as functional uroselective alpha 1-adrenoceptor antagonists” (J Med Chem, 1997).

Key:
[1] = target: T1, Alpha-1D adrenergic receptor (Rattus norvegicus, UniProt P23944); assay: Antagonistic activity against rat aorta for affinity estimates representative of the Alpha-1D adrenergic receptor; format: functional, tissue-based; details: read-out: pA2 (converted)
T1 sequence (P23944 whole entry): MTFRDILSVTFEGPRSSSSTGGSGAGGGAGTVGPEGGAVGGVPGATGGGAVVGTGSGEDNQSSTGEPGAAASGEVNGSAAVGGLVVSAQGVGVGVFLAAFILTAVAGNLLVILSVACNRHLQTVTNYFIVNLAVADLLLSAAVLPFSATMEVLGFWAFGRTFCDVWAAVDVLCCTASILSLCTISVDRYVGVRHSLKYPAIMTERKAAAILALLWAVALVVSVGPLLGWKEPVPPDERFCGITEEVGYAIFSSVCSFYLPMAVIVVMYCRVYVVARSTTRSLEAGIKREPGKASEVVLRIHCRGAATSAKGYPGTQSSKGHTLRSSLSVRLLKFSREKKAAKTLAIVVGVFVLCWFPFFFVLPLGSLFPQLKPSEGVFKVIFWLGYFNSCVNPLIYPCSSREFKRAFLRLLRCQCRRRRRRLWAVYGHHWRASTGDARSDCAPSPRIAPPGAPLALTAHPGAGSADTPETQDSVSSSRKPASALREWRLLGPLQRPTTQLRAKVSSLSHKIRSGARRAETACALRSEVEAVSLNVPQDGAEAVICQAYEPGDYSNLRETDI
How it was run: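 Isolated smooth-muscle tissue with cumulative norepinephrine concentration–effect curves (rat aorta, human lower urinary tract). Affinity obtained by full Schild regression for some antagonists. […] Competitive, reversible interaction at a single subtype assumed.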

[2] = target: T2, Alpha-1A adrenergic receptor (Oryctolagus cuniculus, UniProt O02824); assay: Antagonistic activity against alpha 1A/1L receptor was assessed in a rabbit bladder neck functional assay; details: read-out: pA2 (converted)
T2 sequence (O02824 whole entry): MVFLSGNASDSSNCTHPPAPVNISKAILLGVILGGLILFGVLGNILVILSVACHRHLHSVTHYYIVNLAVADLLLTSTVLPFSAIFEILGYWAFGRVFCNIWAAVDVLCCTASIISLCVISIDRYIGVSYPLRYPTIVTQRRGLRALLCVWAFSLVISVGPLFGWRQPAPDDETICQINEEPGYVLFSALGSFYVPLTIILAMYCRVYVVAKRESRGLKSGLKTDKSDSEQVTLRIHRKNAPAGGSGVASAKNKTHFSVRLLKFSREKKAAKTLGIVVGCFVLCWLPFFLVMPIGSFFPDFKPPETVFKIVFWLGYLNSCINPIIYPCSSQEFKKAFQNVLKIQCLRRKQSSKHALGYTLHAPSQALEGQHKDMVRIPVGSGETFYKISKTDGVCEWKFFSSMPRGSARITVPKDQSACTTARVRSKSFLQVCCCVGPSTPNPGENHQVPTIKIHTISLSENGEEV

[3] = target: T3, Alpha-1A adrenergic receptor (Bos taurus, UniProt P18130); assay: In vitro for the displacement of [3H]prazosin binding to bovine Alpha-1A adrenergic receptor
T3 sequence (P18130 whole entry): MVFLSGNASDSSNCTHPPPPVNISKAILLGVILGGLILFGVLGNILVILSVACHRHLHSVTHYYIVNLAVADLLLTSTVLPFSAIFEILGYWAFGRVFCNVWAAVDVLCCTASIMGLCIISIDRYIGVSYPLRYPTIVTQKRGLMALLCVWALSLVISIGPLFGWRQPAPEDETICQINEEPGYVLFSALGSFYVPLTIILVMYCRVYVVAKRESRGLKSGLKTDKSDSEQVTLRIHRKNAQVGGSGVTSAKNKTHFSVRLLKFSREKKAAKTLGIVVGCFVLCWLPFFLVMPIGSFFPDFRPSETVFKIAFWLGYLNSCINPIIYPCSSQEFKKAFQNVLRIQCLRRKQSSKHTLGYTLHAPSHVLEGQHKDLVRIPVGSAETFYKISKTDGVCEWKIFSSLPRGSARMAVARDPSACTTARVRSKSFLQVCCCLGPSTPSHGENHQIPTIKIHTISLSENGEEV

Row | Compound | Kb [1] | Kb [2] | Ki [3]
1 | COc1cc(O)ccc1N1CCN(CCCNc2ncccc2C(=O)N(C)C)CC1 | 79.4 nM | 12.6 nM | –
2 | COc1ccccc1N1CCN(CCC(=O)Nc2ccccc2C(=O)N(C)C)CC1 | 63.1 nM | – | 1.58 nM
3 | COc1ccccc1N1CCN(CCCNc2c(C)c(=O)n(C)c(=O)n2C)CC1 | – | 3.98 nM | 0.501 nM
4 | COc1cc(F)ccc1N1CCN(CCCNc2c(C(=O)N(C)C)cnc3c2nc(C)n3C)CC1 | 79.4 nM | 0.631 nM | –
5 | COc1ccccc1N1CCN(CCCOc2ccccc2C(=O)N(C)C)CC1 | 31.6 nM | 3.98 nM | –
6 | CN(C)C(=O)c1cccnc1NCCCN1CCN(c2ccccc2-c2ncco2)CC1 | 25.1 nM | 0.316 nM | –
7 | Cc1noc2ncc(C(=O)N(C)C)c(NCCCN3CCN(c4ccccc4OCC(F)(F)F)CC3)c12 | 79.4 nM | 1.58 nM | –
8 | CN(C)C(=O)c1cccnc1NCCCN1CCN(c2ccccc2C#N)CC1 | 10 nM | 2 nM | –
9 | Cc1cnccc1N1CCN(CCCNc2ncccc2C(=O)N(C)C)CC1 | – | 200 nM | –
10 | COc1ccccc1N1CCN(CCCNc2ncc(O)cc2C(=O)N(C)C)CC1 | 10 nM | 2 nM | –
11 | COc1ccccc1N1CCN(CCCNc2ccncc2C(=O)N(C)C)CC1 | 50.1 nM | 12.6 nM | 0.794 nM
12 | COc1ccccc1N1CCN(CCCNc2ccc(C)cc2C(=O)N(C)C)CC1 | 20 nM | 0.501 nM | –
13 | CC(C)c1ccccc1N1CCN(CCCNc2ncccc2C(=O)N(C)C)CC1 | 63.1 nM | 0.398 nM | –
14 | COc1ccccc1N1CCN(CCCNc2cccc(C)c2C(=O)N(C)C)CC1 | 63.1 nM | 3.16 nM | –
15 | COc1cc2nc(N3CCN(C(=O)C4CCCO4)CC3)nc(N)c2cc1OC (racemic) [TERAZOSIN] | – | 20 nM | 2.51 nM
16 | COc1cc(F)ccc1N1CCN(CCCNc2c(C(=O)N(C)C)cnc3nc(C)ccc23)CC1 | 631 nM | 1.26 nM | –
17 | COc1ccccc1N1CCN(CCCNc2ncccc2C(N)=O)CC1 | 10 nM | – | 0.126 nM
18 | CCOc1ccccc1N1CCN(CCCNc2ncccc2C(=O)N(C)C)CC1 | 7.94 nM | 0.501 nM | –
19 | COc1cc(F)ccc1N1CCN(CCCNc2c(C(=O)N(C)C)cnc3c(C#N)cccc23)CC1 | 398 nM | 1.26 nM | –
20 | COc1ccccc1N1CCN(CCCNc2ccccc2C(=O)N(C)C)CC1 | 15.8 nM | 1 nM | 0.398 nM

Row | Compound | Kb [1] | Kb [2] | Ki [3]
21 | COc1ccccc1N1CCN(CCCNc2ncncc2C(=O)N(C)C)CC1 | 50.1 nM | 3.98 nM | –
22 | COc1ccccc1N1CCN(CCCNc2ncccc2C(=O)C(C)(C)C)CC1 | 6.31 nM | – | 0.398 nM
23 | CNC(=O)c1cnc2c(c(C)nn2C)c1NCCCN1CCN(c2ccccc2OCC(F)(F)F)CC1 | 3.98 nM | 0.1 nM | –
24 | CN(C)C(=O)c1cnc2c(c(C(C)(C)C)nn2C)c1NCCCN1CCN(c2ccccc2OCC(F)(F)F)CC1 | 63.1 nM | 2.51 nM | –
25 | Cc1ccc(N2CCN(CCCNc3ncccc3C(=O)N(C)C)CC2)c(-n2cccc2)c1 | 12.6 nM | 0.02 nM | –
26 | COc1cc(F)ccc1N1CCN(CCCNc2c(C(=O)N(C)C)c[nH]c3ccn[n+]2-3)CC1 | 100 nM | 0.631 nM | –
27 | CN(C)C(=O)c1cccnc1NCCCN1CCN(c2ccccc2Cc2ccccc2)CC1 | 79.4 nM | 6.31 nM | –
28 | CN(C)C(=O)c1cccnc1NCCCN1CCN(c2ccccc2OC(F)(F)F)CC1 | 100 nM | 3.16 nM | –
29 | COc1ccccc1N1CCN(CCCNc2ncccc2C(=O)N2CCCC2)CC1 | 20 nM | – | 0.794 nM
30 | COc1cc(F)ccc1N1CCN(CCCNc2c(C(=O)N(C)C)cnc3c(C)cccc23)CC1 | 316 nM | 7.94 nM | –
31 | CN(C)C(=O)c1cccnc1NCCCN1CCN(c2ccccc2O)CC1 | 63.1 nM | 5.01 nM | –
32 | COc1cc(F)ccc1N1CCN(CCCNc2c(C(=O)N(C)C)cnc3c(C(N)=O)cccc23)CC1 | 158 nM | 0.501 nM | –
33 | CN(C)C(=O)c1cccnc1NCCCN1CCN(c2ccccc2C(F)(F)F)CC1 | 316 nM | 12.6 nM | –
34 | COc1ccccc1N1CCN(CCCNc2ncccc2C(=O)C2CC2)CC1 | 2 nM | 0.501 nM | –
35 | CN(C)C(=O)c1cccnc1NCCCN1CCN(c2ccccc2OCC(F)(F)F)CC1 | 15.8 nM | 0.1 nM | –
36 | CC(C)(Cc1c[nH]c2ccc(Cl)cc12)NCCOc1ccccc1OCC1CC1 | – | 50.1 nM | 0.794 nM
37 | Cc1ccc(N(CC2=NCCN2)c2cccc(O)c2)cc1 [PHENTOLAMINE] | – | 6.31 nM | 0.794 nM
38 | Cc1ccccc1N1CCN(CCCNc2ncccc2C(=O)N(C)C)CC1 | 10 nM | 2 nM | 0.794 nM
39 | COc1ccccc1N1CCN(CCCNc2ccncc2C(=O)N(C(C)C)C(C)C)CC1 | 251 nM | – | 1.58 nM
40 | CN(C)C(=O)c1cccnc1NCCCN1CCN(c2ccccc2OCC(C)(C)C)CC1 | 50.1 nM | – | 0.794 nM

Row | Compound | Kb [1] | Kb [2] | Ki [3]
41 | COc1cc(C)ccc1N1CCN(CCCNc2ncccc2C(=O)N(C)C)CC1 | 39.8 nM | 0.794 nM | –
42 | COc1ccccc1N1CCN(CCCNc2nc(C)cc(C)c2C(N)=O)CC1 | 39.8 nM | 10 nM | 1.58 nM
43 | COc1ccccc1N1CCN(CCCNc2ncc(C#N)cc2C(=O)N(C)C)CC1 | 20 nM | 0.794 nM | –
44 | Cc1nn(C)c2ncc(C(=O)N(C)C)c(NCCCN3CCN(c4ccc(F)cc4-c4ncco4)CC3)c12 | 200 nM | 0.126 nM | –
45 | CSc1ccccc1N1CCN(CCCNc2ncccc2C(=O)N(C)C)CC1 | 31.6 nM | 0.631 nM | –
46 | CN(C)C(=O)c1cccnc1N1CCC(NCCOc2ccccc2-c2cncnc2)CC1 | 2510 nM | 20 nM | –
47 | CN(C)C(=O)c1cnc2c(Cl)cccc2c1NCCCN1CCN(c2ccccc2OCC(F)(F)F)CC1 | 126 nM | 0.794 nM | –
48 | CN(C)C(=O)c1cccnc1NCCCN1CCN(c2ccccc2C2CC2)CC1 | 63.1 nM | 0.631 nM | –
49 | CCCc1ccccc1N1CCN(CCCNc2ncccc2C(=O)N(C)C)CC1 | 31.6 nM | 0.2 nM | –
50 | COc1cc(F)ccc1N1CCN(CCCNc2c(C(=O)N(C)C)c[nH]c3c(Cl)cn[n+]2-3)CC1 | 158 nM | 0.794 nM | –
51 | CN(C)C(=O)c1cccnc1NCCCN1CCN(c2ccccc2OCC2CC2)CC1 | 10 nM | 0.158 nM | 0.0794 nM
52 | CN(C)C(=O)c1cnc2ccccc2c1NCCCN1CCN(c2ccccc2OCC(F)(F)F)CC1 | 100 nM | 3.98 nM | –
53 | COc1ccccc1N1CCN(CCCNc2ccc(C(=O)N(C)C)cn2)CC1 | 31.6 nM | 25.1 nM | –
54 | COc1ccc(N2CCN(CCCNc3ncccc3C(=O)N(C)C)CC2)c(OC)c1 | 1000 nM | 31.6 nM | –
55 | COc1ccccc1N1CCN(CCCSc2ccccc2C(=O)N(C)C)CC1 | 12.6 nM | 2 nM | –
56 | CN(C)C(=O)c1cccnc1NCCCN1CCN(c2ccccc2)CC1 | 15.8 nM | 6.31 nM | 2 nM
57 | CNC(=O)c1cccnc1NCCCN1CCN(c2ccccc2OC)CC1 | 3.16 nM | 1 nM | –
58 | Cc1cccc(C)c1N1CCN(CCCNc2ncccc2C(=O)N(C)C)CC1 | – | – | 7.94 nM
59 | COc1ccccc1N1CCN(CCCNc2ccccc2C(=O)c2ccccc2)CC1 | 10 nM | 31.6 nM | –
60 | CCOc1ccccc1OCCNC1CCN(c2ncccc2C(=O)N(C)C)CC1 | 15.8 nM | – | 3.16 nM
